The record followed here is ChEMBL document CHEMBL1122952, “Thromboxane synthetase inhibitors (TXSI). Design, synthesis, and evaluation of a novel series of omega-pyridylalkenoic acids” (J Med Chem, 1985).

Common to all, as to assay type: functional
Assay [1] relates to Rattus norvegicus. In words: Ex vivo percent inhibition against serum TXB2 production after 2 hr at dose 10 mg/kg by oral administration in rat.
The subject of assay [2] is Rattus norvegicus. In words: Ex vivo percent inhibition against serum TXB2 production after 24 hr r at dose 1 mg/kg by oral administration in rat. A digest of the protocol:
(§1)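 Male Sprague–Dawley rats, 7–8 weeks old, dosed orally. Controls got vehicle alone (2 mL/kg water with a little gum arabic). At 24 h, 1 mL blood was drawn from the abdominal aorta under pentobarbital anesthesia (50 mg/kg ip) and clotted 90 min at 25 °C. Serum TXB2 was measured by radioimmunoassay. % inhibition = [1 − (B/A)] × 100 versus untreated rats.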

The test system of assay [3] is Rattus norvegicus. In words: Ex vivo percent inhibition against serum TXB2 production after 24 hr r at dose 10 mg/kg by oral administration in rat. A digest of the protocol:
as §1

What is called inhibition in vivo is the change of the read-out against control, counted positive when it falls. Read a high inhibition in vivo as strong suppression. In the assay on Rattus norvegicus [1], `O=C(O)CCCC/C=C(\c1ccccc1)c1ccc[n+]([O-])c1` registered an inhibition in vivo at 10 mg/kg of 85%.
Still for that read-out and setting: the value for `NC(=O)CCCC/C=C(\c1ccccc1)c1cccnc1` was 93%.
In the assay with Rattus norvegicus [2], `O=C(O)CCCCC/C=C(\c1ccccc1)c1cccnc1` displayed an inhibition in vivo at 1 mg/kg of 24%.
In turn, `COC(=O)CCCC/C=C(\c1ccccc1)c1cccnc1` returned an inhibition in vivo at 10 mg/kg in the assay with Rattus norvegicus [1] of 92%.
In turn, `CC(C)(CCC/C=C(\c1ccccc1)c1cccnc1)C(=O)O` had an inhibition in vivo at 1 mg/kg in the assay on Rattus norvegicus [2] of 14%.
As to `OCCCCC/C=C(\c1ccccc1)c1cccnc1`, 10 mg/kg produced 92% inhibition in vivo in the assay with Rattus norvegicus [1].
`O=C(O)CCCCCC/C=C(\c1ccccc1)c1cccnc1`: in the assay on Rattus norvegicus [2], the inhibition in vivo at 1 mg/kg is 17%.
The same measure, in the same setting: the value for `CC(C)CSC(CCC/C=C(\c1ccccc1)c1cccnc1)C(=O)O` (stereo unspecified) was 8%.
Turning to `CCOC(=O)CCCC/C=C(\c1ccccc1)c1cccnc1`, in the assay on Rattus norvegicus [1], the inhibition in vivo at 10 mg/kg is 90%. In the assay with Rattus norvegicus [2], this compound displayed an inhibition in vivo at 1 mg/kg of 35%.
`CC(C)(CCC/C=C(/c1cccnc1)c1cccs1)C(=O)O`: the inhibition in vivo at 1 mg/kg with Rattus norvegicus [2] is 17%.
In turn, `O=C(O)CCCCCCCC/C=C(\c1ccccc1)c1cccnc1` returned an inhibition in vivo at 10 mg/kg in the assay with Rattus norvegicus [1] of 92%. The inhibition in vivo at 1 mg/kg in the assay with Rattus norvegicus [2] is 10%.
`CC(C)(O)C(CCC/C=C(\c1ccccc1)c1cccnc1)C(=O)O` (stereo unspecified) registered an inhibition in vivo at 1 mg/kg in the assay on Rattus norvegicus [2] of 37%.
Consider `O=C(O)CCCC/C=C(\c1ccccc1)c1cccnc1` [(E)-ISBOGREL], for which the inhibition in vivo at 10 mg/kg with Rattus norvegicus [3] was 90%. This compound yielded an inhibition in vivo at 1 mg/kg in the assay on Rattus norvegicus [2] of 53%.
